A short description of data set [1]: Antiinflammatory activity against Sprague-Dawley rat neutrophils assessed as inhibition of fMLP/cytochalasin B-induced lysozyme release. Type of data set: functional, cell-based. The conditions noted are these: Neutrophil. In a few lines:
(§1)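 Rat (Sprague-Dawley) peripheral blood neutrophils incubated with test compound 5 min at 37 °C, then stimulated with fMLP (0.3 μM)/cytochalasin B (5 μg/ml) for 45 min. β-Glucuronidase and lysozyme measured in supernatant. Compound stocks in DMSO; final DMSO <0.5% (v/v). Means ± SE of at least three separate experiments.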

The nature of data set [2]: Antiinflammatory activity against Sprague-Dawley rat neutrophils assessed as inhibition of fMLP/cytochalasin B-induced beta-glucuronidase release. Type of data set: functional, cell-based. The conditions noted are these: Neutrophil. The method, boiled down:
as §1

Another data set deals with Neutrophil. Description: Inhibition of fMLP-induced superoxide generation in Sprague-Dawley rat neutrophils. Format: functional, cell-based. In a few lines:
(§2)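 Sprague-Dawley rat peripheral blood neutrophils preincubated with compound 5 min at 37 °C, then stimulated 30 min with fMLP (0.3 μM)/CB (5 μg/mL) or PMA (3 nM) in presence of cytochrome c. Superoxide quantified as superoxide dismutase-inhibitable cytochrome c reduction. Final DMSO <0.5% (v/v). IC50 as means ± SE, at least three separate experiments.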

For data set [3], the species on record is Rattus norvegicus. Description: Inhibition of PMA-induced superoxide generation in Sprague-Dawley rat neutrophils. Type of data set: functional. The settings on record: Neutrophil. In a few lines: as §2
Data set [4] relates to RAW264.7. Nature of the data set: Inhibition of LPS-induced nitric oxide accumulation in mouse RAW264.7 cells. Type of data set: functional, cell-based. The method, boiled down: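 RAW 264.7 macrophages grown in DMEM with 5% FBS at 37 °C, 5% CO2, and stimulated with LPS. Nitrite accumulated in medium read with Griess reagent (sulfanilamide/N-(1-naphthyl)ethylenediamine in phosphoric acid, 5 min) at OD550 against sodium nitrite standard in culture medium. IC50 as means ± SE of at least three experiments.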

In data set [5] the test system is RAW264.7. Description: Cytotoxicity against mouse RAW264.7 cells up to 10 uM after 24 hrs by methylene blue assay. Format: cell-based. The conditions noted are these: raw264.7, 24 h. In a few lines: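 RAW 264.7 cells seeded at 2×10^5 cells/well, given LPS plus various compound concentrations for 24 h. Stained with 1% methylene blue for 40 min, washed, dye released with 1% sarcosyl for 4 h, absorbance read at 570 nm. LPS-treated cells without compound set as 100% survival.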

Data set [6] deals with RAW264.7. Description: Inhibition of LPS-induced iNOS protein expression in mouse RAW264.7 cells after 2 hrs by Western blot. Type of data set: functional, cell-based. In a few lines: (§3)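 RAW 264.7 cells (5×10^5 cells/well) pretreated with compound 2 h, then stimulated with LPS 0.1 μg/mL for 24 h. Lysed in RIPA buffer, protein measured by Bradford, 15 μg run on 8% SDS–PAGE and immunoblotted for iNOS with ECL detection. Bands quantified densitometrically relative to β-actin.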
Background: In western blotting, separated proteins are transferred to a membrane and probed.

For data set [7], the system named is RAW264.7. Description: Inhibition of LPS-induced iNOS protein expression in mouse RAW264.7 cells at 5 uM after 2 hrs by Western blot. Type of data set: functional, cell-based. The method, boiled down: as §3
Data set [8] deals with Rattus norvegicus. Nature of the data set: Inhibition of iNOS mRNA expressing in cecal ligation and puncture Sprague-Dawley rat model at 10 mg/kg, ip treated 1 hr before surgery measured after 24 hrs of surgery by PCR amplification. Type of data set: functional. The settings on record: route intraperitoneal. In a few lines: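 Sprague-Dawley rats aged 6–8 weeks, 3–4 per group, given compound or hydrocortisone 10 mg/kg by intraperitoneal injection 1 h before cecal ligation and puncture. Resuscitated with 1 mL normal saline after surgery; sham animals handled identically. Lung tissue collected 24 h post-surgery; iNOS mRNA band intensities normalized to GAPDH.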

The test system of data set [9] is Rattus norvegicus. Nature of the data set: Inhibition of sepsis-induced PGE2 production in cecal ligation and puncture Sprague-Dawley rat model serum at 10 mg/kg, ip treated 1 hr before surgery measured after 24 hrs of surgery by ELISA. Type of data set: functional. The settings on record: route intraperitoneal. The method, boiled down: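 Sprague-Dawley rats aged 6–8 weeks (3–4 per group) pretreated intraperitoneally with 10 mg/kg compound or hydrocortisone 1 h before cecal ligation and puncture, saline-resuscitated after. Blood taken from portal vein 24 h post-surgery, centrifuged 3000 rpm 20 min, serum stored at -70 °C. PGE2 measured by ELISA; average of three independent studies.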

Each structure is given as a SMILES string. Active and inactive are the calls of the source. No cut-off for these calls is given here.

For `O=[N+]([O-])c1ccc(-c2nc3c4ccccc4c4occc4c3[nH]2)cc1`, the IC50 is more than 10 µM in data set [1]; more than 10 µM in data set [2]; more than 30 µM in the data set on Neutrophil; more than 30 µM in the data set listed under Rattus norvegicus [3]; more than 10 µM in the data set on RAW264.7 [4].
Turning to `c1coc(-c2nc3c4ccccc4c4occc4c3[nH]2)c1`, the concentration for half-maximal inhibition (IC50) in data set [1] is 19.5 µM; in [2] it was 11.3 µM; in the data set on Neutrophil it was more than 30 µM; in the data set filed under Rattus norvegicus [3], more than 30 µM; with RAW264.7 [4], 11.9 µM. The Activity entry in the data set on RAW264.7 [5] is “Non-toxic”. The inhibition entry with RAW264.7 [6] was “Dose-dependent effect”.
As for `c1ccc2c(c1)c1nc[nH]c1c1ccoc21`, the IC50 (in data set [1]; in data set [2]; in the data set on Neutrophil; in the data set listed under Rattus norvegicus [3]; in the data set on RAW264.7 [4]) was more than 30 µM in each case.
As to `O=[N+]([O-])c1ccc(-c2nc3c4ccccc4c4occc4c3[nH]2)o1`, the IC50 is more than 30 µM in data set [1]; more than 30 µM in [2]; more than 30 µM in the data set with Neutrophil; more than 30 µM in the data set filed under Rattus norvegicus [3]; 1.5 µM with RAW264.7 [4]. In addition, the Activity entry in the data set on RAW264.7 [5] is on record as “Non-toxic”. Moreover, in the data set with RAW264.7 [6], the inhibition entry is “Dose-dependent effect”.
Regarding `c1ccc(-c2nc3c4ccccc4c4occc4c3[nH]2)cc1`, the IC50 in data set [1] is 16.3 µM; in data set [2], 11.4 µM; in the data set with Neutrophil, more than 30 µM; in the data set filed under Rattus norvegicus [3], more than 30 µM; in the data set on RAW264.7 [4] it was more than 10 µM.
As to `O=Cc1ccc(-c2nc3c4ccccc4c4occc4c3[nH]2)cc1`, the IC50 is 7.4 µM in data set [1]; 5 µM in data set [2]; more than 30 µM in the data set with Neutrophil; more than 30 µM in the data set filed under Rattus norvegicus [3]; more than 10 µM in the data set with RAW264.7 [4].
For `c1ccc2c(c1)[I+]c1ccccc1-2` [DIPHENYLENEIODONIUM CHLORIDE], the IC50 amounted to 5.2 µM in the data set on Neutrophil and 4.3 µM in the data set filed under Rattus norvegicus [3].
`O=[N+]([O-])c1ccc(/C=C/c2nc3c4ccccc4c4occc4c3[nH]2)o1`: the half-inhibitory concentration (IC50) was more than 30 µM in data set [1]; more than 30 µM in [2]; more than 30 µM in the data set with Neutrophil; more than 30 µM in the data set filed under Rattus norvegicus [3]; 1.3 µM in the data set with RAW264.7 [4]. For the same compound, the Activity result in the data set with RAW264.7 [5] is listed as “Non-toxic”. Besides, the inhibition result with RAW264.7 [6] is “Dose-dependent effect”. Moreover, the inhibition result in the data set on RAW264.7 [7] is “Active”. Moreover, the inhibition in vivo at 10 mg/kg in the data set on Rattus norvegicus [8] stood at 30%; in the data set with Rattus norvegicus [9], 150%.
Consider `CN1CCN(CCCN2c3ccccc3Sc3ccc(C(F)(F)F)cc32)CC1` [TRIFLUOPERAZINE], for which the values for the IC50 in data set [1] and in [2] were 11.9 µM and 12.5 µM, respectively.
`CC(=N)NCc1cccc(CN)c1` [1400W] gave an IC50 in the data set on RAW264.7 [4] of 2.7 µM.

The IC50 is the concentration that inhibits the measured activity by half. In general, inhibition in vivo refers to the change of the read-out against control, counted positive when it falls.
